# Source: PubChem BioAssay (several laboratories)
# Hits are enriched below; roughly 1.8% of the tested compounds scored in any of these assays.
# Tn7 DDE FP = inhibitors of Tn7 peptide binding to fibrin DD(E), primary screen, biochemical, fluorescence polarization, human fibrin, Tn7 probe; Fibrinogen beta chain (Homo sapiens), P02675; FP displacement of FITC-Tn7 peptide from fibrin DD(E); 0% = median of compound wells per plate; inhibition, % at 8.3 µM; hit rate 0.13% among 370,000;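 active = inhibition above the mean of compounds falling within the control limits plus 3 SD of them, cut at about 14% in these data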;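 also: 0% = plate median of compound wells and 100% = 10 µM Aha-Tn7 peptide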
#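 Test system – human fibrin DD(E) · Times – 10 min preincubation, 3 h with tracer, room temperature · Detection – fluorescence polarization of the labelled Tn7 tracer · Measure – percent inhibition normalized to high-control wells · Benchmarks – high control wells with 10 µM unlabelled Aha-Tn7 peptide (full inhibition) · Repeats – singlicate testing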
# DDE Tn6 FP inh = inhibitors of Tn6 peptide binding to fibrin DD(E), primary screen, biochemical, fluorescence polarization, human fibrin, Tn6 probe. Fibrinogen beta chain (Homo sapiens), P02675. Fibrin DD(E) TRITC-Tn6 fluorescence polarization displacement. inhibition, % at 8.3 µM. hit rate 0.21% among 370,000. AID 720509, 2013;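 active = inhibition above a per-campaign cutoff: mean of compounds within control limits plus 3 SD, cut at about 15% in these data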;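 also: 0% = median of all compound wells on the plate and 100% = blocking peptide control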
# CAL PDZ FP-1 = untagged CAL PDZ binding inhibitors, primary screen, biochemical, fluorescence polarization, HTS | Golgi-associated PDZ and coiled-coil motif-containing protein (Homo sapiens), Q9HD26 | purified CAL PDZ, TMR-peptide fluorescence polarization, 1 h | inhibition, % at 24.9 µM | hit rate 0.92% among 300,000 | AID 602252, 2012;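 active = mean inhibition of at least 30% with at least half of replicates also reaching 30%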;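 also: 0% = DMSO neutral control and 100% = excess unlabeled competitor peptide PRC23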
# CAL PDZ FP-2 = CAL PDZ peptide-binding inhibitors, primary screen, biochemical, fluorescence polarization, Cer-tagged CAL PDZ, HTS; hit rate 0.02% among 330,000; purified CAL PDZ, TMR-peptide fluorescence polarization, 1 h; inhibition, % at 20 µM; AID 504414, 2011;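 active = highest replicate inhibition of at least 40%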;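 also: plate controls were DMSO neutral control wells for no effect and unlabeled competitor peptide control wells for full effect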
#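 System: purified tagged CAL PDZ domain construct (CerCALP). Schedule: 1 h incubation at room temperature before polarization reading. Medium: 25 mM sodium phosphate pH 7.4, 150 mM NaCl, TCEP, IgG, Thesit. Read-out: percent inhibition from loss of millipolarization. Measured by: FP readout, S and P plane fluorescence. Probe or stimulus: fluorescent TMR peptide probe.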
# GRK2 aptamer HTS = compounds blocking aptamer binding on GRK2 – biochemical, human GRK2, bead flow cytometry, HTS, primary screen. Beta-adrenergic receptor kinase 1 (Homo sapiens), P25098. FAM-aptamer displacement from GRK2. inhibition of aptamer binding, % at 10 µM. hit rate 0.59% among 330,000. AID 488847, 2010;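 active = inhibition of aptamer binding above 40%, roughly 3 SD of noise, on plates passing a quality check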;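 also: median bead fluorescence of bound FAM aptamer so fluorescent compounds give negative values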
# Target sequence (P25098 whole entry, looked up): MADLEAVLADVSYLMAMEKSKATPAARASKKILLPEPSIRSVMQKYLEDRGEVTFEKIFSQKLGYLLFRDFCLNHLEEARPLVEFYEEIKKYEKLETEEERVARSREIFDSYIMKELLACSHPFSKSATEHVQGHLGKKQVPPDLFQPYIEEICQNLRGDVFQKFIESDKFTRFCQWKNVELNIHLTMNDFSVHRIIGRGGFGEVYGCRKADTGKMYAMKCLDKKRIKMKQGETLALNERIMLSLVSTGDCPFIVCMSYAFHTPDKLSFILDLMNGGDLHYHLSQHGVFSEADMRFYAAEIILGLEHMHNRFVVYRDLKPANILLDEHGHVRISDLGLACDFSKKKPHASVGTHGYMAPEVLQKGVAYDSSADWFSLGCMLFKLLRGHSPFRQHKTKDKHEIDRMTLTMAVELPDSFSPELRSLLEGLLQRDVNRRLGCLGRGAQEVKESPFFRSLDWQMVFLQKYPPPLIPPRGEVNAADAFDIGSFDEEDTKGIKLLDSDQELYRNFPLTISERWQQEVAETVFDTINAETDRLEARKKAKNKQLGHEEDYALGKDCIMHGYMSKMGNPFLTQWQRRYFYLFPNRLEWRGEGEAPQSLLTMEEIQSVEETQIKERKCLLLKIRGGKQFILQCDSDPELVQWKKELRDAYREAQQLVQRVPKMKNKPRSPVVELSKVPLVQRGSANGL
# ARNT-TACC3 inh = disruptors of ARNT/TACC3 protein interaction, primary screen, biochemical, AlphaScreen, single concentration; Transforming acidic coiled-coil-containing protein 3 (Homo sapiens), Q9Y6A5; AlphaScreen His-ARNT PAS-B/GST-TACC3 binding, luminescence; TACC3 fragment carries E629A point mutation; inhibition, % at 9.99 µM; hit rate 0.66% among 390,000; AID 623870, 2012;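 active = mean inhibition of replicates at least 50% and at least half of replicates each reaching 50%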;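 also: 0% = complete ARNT plus TACC3 wells and 100% = ARNT alone without TACC3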
# Tn6 DDE ctr = counter-screen hit for Tn6 peptide-fibrin DD(E) binding disruption | shares compounds with DDE Tn6 FP inh | TRITC-Tn6 fluorescence polarization displacement; 0% = median of compound wells, not DMSO | inhibition, % at 8.3 µM | hit rate 2% among 680 | AID 720621;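 active = inhibition above the mean of test compounds lying between the control limits plus 3 SD of those, cut at about 14% in these data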;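 also: 0% = median of compound wells and 100% = wells with Aha-Tn7 blocking peptide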
# DDE Tn6 confirm = inhibitors of Tn6 peptide binding to fibrin DD(E), confirmation, biochemical, fluorescence polarization, human fibrin, Tn6 probe | hit rate 10% among 680 | inhibition, % at 8.3 µM | FP displacement of TRITC-Tn6 peptide from DD(E); 0% = per-plate median of test wells | shares compounds with DDE Tn6 FP inh;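 active = inhibition above the mean of compounds lying within the control limits plus 3 SD, cut at about 16% in these data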;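 also: 100% = high control wells holding a competing inhibitor peptide at 10 µM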
# The depositor's hits bear a star; nt = no result given.
SMILES,Tn7 DDE FP,DDE Tn6 FP inh,CAL PDZ FP-1,CAL PDZ FP-2,GRK2 aptamer HTS,ARNT-TACC3 inh,Tn6 DDE ctr,DDE Tn6 confirm
O=C(OCc1nnc(-c2ccccc2)o1)c1cc2ccccc2cc1O,-2,-3,0,-3,0,-1,nt,nt
c1ccn(CCc2ccncc2)c1,-2,5,-7,0,nt,-7,nt,nt
COc1cc2cc(CCOC(=O)CCCC(=O)O)oc(=O)c2cc1OC,-3,2,-5,0,2,-2,nt,nt
CC(=O)N1[C@@H](CO)[C@@H](c2ccc(-c3ccccc3)cc2)[C@@H]1CNC(=O)C1CC1,nt,nt,nt,nt,nt,4,nt,nt
CC(=O)N/C(=N\c1nc(C)cc(C)n1)Nc1ccccc1Cl,-6,5,-4,-2,nt,-5,nt,nt
C[C@H]1CN([C@@H](C)CO)S(=O)(=O)c2ccc(-c3ccc(F)cc3)cc2O[C@H]1CN(C)C,nt,nt,nt,nt,nt,-5,nt,nt
Cc1ccc(NC(=O)C(C)Sc2nnc(C)n2C)cc1 (stereo not drawn),-3,15*,10,-1,0,-4,6,1
COc1ccc(CC(=O)OCC(=O)N2CCCC(C)C2)cc1 (stereo not drawn),-2,15*,1,-2,0,9,-4,-8
O=C(c1ccccc1)N1CCN(CC(O)COCC2CC=CCC2)CC1 (stereo not drawn),5,6,1,1,0,0,nt,nt
C[n+]1cc2c3c(ccc2c2ccc4cc5c(cc4c21)OCO5)OCO3,10,27*,nt,nt,nt,nt,3,20*
C[C@@H]1CN([C@@H](C)CO)C(=O)CCCn2cc(nn2)CO[C@H]1CN(C)Cc1ccccc1C(=O)O,nt,nt,nt,nt,nt,-2,nt,nt
COc1ccccc1-c1ccc([C@@H]2[C@@H](CO)N(C(=O)C3CCC3)[C@H]2C#N)cc1,nt,nt,nt,nt,nt,11,nt,nt
CC(C)NC(=O)N[C@H]1C=C[C@@H](CC(=O)NC2Cc3ccccc3C2)O[C@H]1CO,nt,nt,nt,nt,nt,7,nt,nt
C[C@H](CO)N1C[C@H](C)[C@H](CN(C)S(=O)(=O)c2ccc(Cl)cc2)Oc2c(NC(=O)Nc3cccc4ccccc34)cccc2C1=O,nt,nt,nt,nt,nt,-11,nt,nt
O=C(NC(=S)Nc1ccccc1)c1cc(-c2ccccc2)nc2ccccc12,5,21*,-1,-3,1,nt,7,-3
CCC(=O)Nc1cc(OC)c(NC(=S)Nc2ccccc2CC)cc1OC,1,74*,nt,nt,nt,nt,4,-7
Cc1ccc(Cn2c(=N)n(CC(=O)c3ccccc3)c3ccccc32)cc1,-12,2,-5,0,0,nt,nt,nt
CC(C)(O)C(=O)NNC(=S)Nc1cccc(C(F)(F)F)c1,5,17*,nt,0,0,6,3,2
